Tested on: MS2 coat protein
Assay: apparent Kd, MS2 coat protein; higher = weaker binding; RNA-MaP array; FMN 200 µM where present
Outline: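 SNAP-549-labelled MS2 coat protein, doubled from 0.7 or 1.5 nM to 3 µM, was titrated over designs transcribed by stalled E. coli RNA polymerase on Illumina sequencing-chip clusters. Titrations were run without and then with constant ligand in 100 mM Tris-HCl pH 7.5, 80 mM KCl, 4 mM MgCl2, BSA, DTT, yeast tRNA and Tween-20. The apparent Kd is the median of filtered per-cluster fits to green signal normalised to red-channel RNA signal and control-cluster median Fmax.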

[1] = designed as: ON switch for flavin mononucleotide, no ligand
[2] = ligand present: flavin mononucleotide, designed as: ON switch for flavin mononucleotide
[3] = designed as: OFF switch for flavin mononucleotide, no ligand
[4] = ligand present: flavin mononucleotide, designed as: OFF switch for flavin mononucleotide

Row | Sequence | apparent Kd [1] | apparent Kd [2] | apparent Kd [3] | apparent Kd [4]
1 | GUAUGGAGUACAGGAUAUGUAAGUUUUAAGUGUAUUGGUUAUUACUUAACAACAGAAGGGUAUUACAUGAGGAUCACCCAUGUA | 13.4 nM | 11 nM | – | –
2 | AACAGUCUGGAGGAUAUGCUGGAUGAAUAUCUGGCAGAAGGCUGGACAUGAGGAUCACCCAUGUAAAUACUACC | – | – | 27.1 nM | 54.5 nM
3 | AGCUGUGGCCGAGGAUAUCUGUCCCAUAAAACCGAAAUAUAAUCGGACAUGAGGAUCACCCAUGUAGAGAAGGCGGUCUCAGCA | – | – | 44.1 nM | 70.7 nM
4 | CUUUUGUGAGGAUAUCUGGCUUCGAUCGUGAGAUCGAGGCUAGAGAAGGCACAUGAGGAUCACCCAUGUACCUC | – | – | 24.3 nM | 149 nM
5 | UAAAUCUUGUAAGGAUAUACACGAGAUUCAAGUGUAGAAGGUACUUACAUGAGGAUCACCCAUGUAUACAUGGAUAUUAGAUAU | 142 nM | 38.9 nM | – | –
6 | CAGAAGUCAGGAUAUCCAUGGCGGCACUUGCGUGGUGGCGUGGAGAAGGGACAUGAGGAUCACCCAUGUAAAGU | – | – | 58.7 nM | 61.7 nM
7 | ACCACGUUAGCGAUAUGAUCGAGAGAUCAUGUCGCUAUAUUUAGAAGGACAUGAGGAUCACCCAUGUAGGAUAUGGGUCGUGGA | 36.3 nM | 9.03 nM | – | –
8 | GGUCCCUACGCACAGGAUAUUCUUUUGGCAACAUGAGGAUCACCCAUGUGUGCCGAUCAUGGUUAGAAGAAGGGUGGUAGGGACC | 20.6 nM | 15.7 nM | – | –
9 | GGAGCCGGCACUGAGGAUAUUCAUAUUAAAACAUGAGGAUCACCCAUGUAGGCCAGAAGGCCUUGGGAGAAGGCGGGUCGGCCCG | 531 nM | 35.3 nM | – | –
10 | CAUAUGGUAACAGGAUAUAUGAGUCCUACAUGAGGAUCACCCAUGUAGGUGAUCUAACGAGAUUAGUAGAAGGGUUACCAUAUG | 18.2 nM | 8.98 nM | – | –
11 | UUUUUUUUAGUAAGGAUAUGAUGCAGGAAACUGCGUCAGAAGGUACAUGAGGAUCACCCAUGUUAAUUUUGUUU | – | – | 18.8 nM | 20.4 nM
12 | CUGAGCUUAGGAUAUACGUGUUGAUCUGAUCUCGACCUAUUACAUGAGGAUCACCCAUGUAGAAGGGAGCCGGA | – | – | 17.6 nM | 19.3 nM
13 | UUAAAUCAUGUAGGAUAUGCAUGGCGAAGCUACGCAGAAGGACAUGAGGAUCACCCAUGUUCUAGCGUCUCAGUAGAGAUGCAA | – | – | 18.4 nM | 63.3 nM
14 | UGUCUGAUCUAAUAACAUGAGGAUCACCCAUGUGUUCACAACUAGGAUAUCGAUUGUUAAGAAAUCGAGAAGGAGUAUACAUUA | – | – | 44.8 nM | 50.8 nM
15 | UCACGGGACUGAGGAUAUACAUGAAUUAUUUUUGUAGAAGGCAGAAUGUUAGAUUAUUCACUAUACAUGAGGAUCACCCAUGUU | – | – | 25.3 nM | 18.2 nM
16 | UAGUUACAUGAGGAUCACCCAUGUGAGGAUAUGAGUCAGUCACGGUGACGUGGCUGACUCAGAAGGCACUAUGG | – | – | 198 nM | 154 nM
17 | CUUUUACAUGAGGAUCACCCAUGUUAUGGCGGGUCAGGAUAUAGAUCGGAUGCGUUCUGUCUAGAAGGGACAUGUU | 52.2 nM | 33.4 nM | – | –
18 | GUAUCCGCUGAGGAUAUAAACUCCCUUGAGGGUUUAGAAGGCAGCACAUGAGGAUCACCCAUGUGGUAAGUUUG | – | – | 17.1 nM | 29.2 nM
19 | UUGAAGUCAUCAGGAUAUAGUAUUAAAGACAUUUAUUUUUUCAUACAUGAGGAUCACCCAUGUCGCUAGAAGGGAUUAUAGAUU | – | – | 51.8 nM | 49.2 nM
20 | UAUUAGUGAGGAUAUGAGUCGUAGAACAAUAGUACUACGUCUCAGAAGGUACAUGAGGAUCACCCAUGUUCCUC | – | – | 19 nM | 22.8 nM
21 | CCGCCUCUAGUCAGGAUAUUUACGGAAGAGCACGAAGAGAAGGGACAUGAGGAUCACCCAUGUUUGAUCACGGC | – | – | 30.5 nM | 31.4 nM
22 | UGUAUGGACAGAGGAUAUGCCGAUAGGAUCUACUAUCGAAGAAUCCUCACAUGAGGAUCACCCAUGUAGAAGGCUGUCCAUACC | – | – | 8.57 nM | 36.8 nM
23 | GAUAGGACAGAGAAGGACGUAGCUAGAGAUACUAGCAUAAAGUCUUCAACAUGAGGAUCACCCAUGUAGGAUAUCUGUCCUAUC | – | – | 6.43 nM | 6.64 nM
24 | UGUCCAUAGCAGAAGGACAUAAAUUUCCAUGAAAACAUGAGGAUCACCCAUGUAGGAUAUGCUAUGGACUAAGAGCGAAAGCUC | – | – | 5.21 nM | 10.3 nM
25 | GUAGUGUAGUGAGGAUAUACGAGAUCGAUAGAUCGGCGAUCCAAUUAUACAUGAGGAUCACCCAUGUAGAAGGCACUUCACUAC | – | – | 10.1 nM | 59.2 nM
26 | AUAGAAGUCUAGAAGGACCUAGCUGUAUACCAUCAGGUAUAUACGCUAGGUAGGAUAUGGGACAUGAGGAUCACCCAUGUGUUG | 48 nM | 22.6 nM | – | –

From the EternaBench riboswitch data
